Columns and labels:
[1] = test system: HeLaM cells expressing mcherry-α-tubulin; assay: Spindle reassembly after recovery from cold shock; assay type: cell-based; details: 8 minutes post-rewarming, versus control
Method in brief: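 HeLaM clone stably expressing mCherry-α-tubulin, treated with test compound or DMSO for 30 min at 37 °C, chilled 30 min at 4 °C, then rewarmed at 37 °C. Fixed at 0, 4, 8 and 20 min after rewarming; wide-field fluorescence imaging. Four repeats, 10–30 cells per condition per experiment. Blinded 8-min images scored, and spindle outlines traced to quantify morphology.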

[2] = test system: acetylation of SMC3 in HeLaM cells; assay: Western blot of SMC3 acetylation in HeLaM cells; assay type: cell-based; details: overnight treatment
Method in brief: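 Acetylated SMC3 detected by immunoblot with an anti-acetyl-SMC3 antibody, HRP-conjugated secondary antibody and enhanced chemiluminescence, imaged on film.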

[3] = test system: histone H3 acetylation and tubulin acetylation in HCT116 cells; assay: Western blot of histone H3 and tubulin acetylation in HCT116 cells; assay type: cell-based, human; details: HCT116, 24 h, IPEs up to highest concentration 25 μM
Method in brief: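 HCT116 cells (2 × 10^6 per T-25 flask) adhered overnight, then given test compound at 1, 10 or 25 μM, or DMSO, for 24 h. Lysed in RIPA; protein measured by BCA. Acetyl-histone H3 and acetyl-tubulin immunoblotted, detected with fluorescent secondary antibodies on an Odyssey scanner.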

[4] = test system: HeLaM cells; assay: Flow cytometry cell cycle analysis; assay type: cell-based
Method in brief: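 5 × 10^5 HeLaM cells plated, treated next day with test compound or DMSO for 24, 48 or 72 h. All cells (floating and attached) collected and fixed in 70% ethanol (final). […] 10 μg/ml, 30 min, 37 °C, then propidium iodide in PBS + 2% FBS. SubG1 gated; subG1 excluded before modeling live-cell cycle distribution.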

[5] = test system: HCT 116 cells; assay: MTS reduction assay, antiproliferative activity on HCT 116; assay type: cell-based; details: Homo sapiens, HCT-116, 96 h
Method in brief: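 HCT116 cells grown in McCoy's 5A with 10% FBS (37 °C, 5% CO2), seeded at 3 × 10^3/well in triplicate and left to adhere overnight. Exposed to test compound at 0.01–100 μM, or DMSO, for 96 h. MTS reagent added for 2 h at 37 °C; absorbance read at 490 nm. Curves of log(concentration) vs response fitted with a variable Hill slope.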

[6] = test system: HDAC8-null and control HCT116 cells; assay: Cytotoxicity in HDAC8-null versus control HCT116 cells; assay type: cell-based, human; details: 10 μM
[7] = test system: mitotic spindle of HeLaM cells; assay type: cell-based; details: compound 10 μM + MG132 + ZM447439 (DMSO+MG132+ZM447439 3%)
[8] = test system: HeLaM cells; assay: Chromosome drops to determine mitotic index; assay type: cell-based; details: 10 μM, after release from thymidine block
Method in brief: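 HeLaM cells held in S phase with a single 2 mM thymidine block overnight, washed in PBS and released into test compound for about 9 h, then given ZM447439 for 90 min. Attached and floating cells were pooled, trypsinized, swollen in 0.075 M KCl (10 min, 37 °C), fixed in methanol:acetic acid 3:1 and dropped onto slides. DAPI stain. Mitotic index scored blinded over at least three experiments.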

[9] = biological target: tubulin heterodimers, purified from porcine brain (Sus scrofa, UniProt P02554); assay: Turbidity-based tubulin polymerization assay; assay type: biochemical; details: for Vmax of tubulin polymerization: 37 °C, exponential phase (DMSO 10 mOD/min)
[10] = test system: purified HDAC isoforms (HDAC1, 2, 3, 8 and HDAC6); assay: Single concentration; assay type: biochemical; details: 100 μM, HDAC1, 2, 3, 8 and 6
Method in brief: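 Recombinant HDAC1, 2, 3, 6 or 8 (1 μL of enzyme stock at 3, 1, 30, 35 or 70 ng/μL respectively) in HDAC-Glo buffer, incubated 3 h at room temperature with test compound in DMSO. HDAC-Glo reagent then added; luminescence read every 3 min for 30 min. Peak signal corrected against a no-enzyme background and divided by the no-inhibitor signal to give % activity remaining.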

[11] = test system: NCI sixty human tumor cell line panel; assay: NCI sixty human tumor cell line panel, single dose 10 μM; assay type: cell-based; details: Homo sapiens, read-out: Mean % growth at 10 μM
[12] = test system: HeLaM cells; assay: Phase contrast time lapse microscopy, mitotic duration; assay type: cell-based; details: asynchronous HeLaM cells, images every 12 min

Chain of tubulin heterodimers, purified from porcine brain (P02554 whole entry, canonical isoform): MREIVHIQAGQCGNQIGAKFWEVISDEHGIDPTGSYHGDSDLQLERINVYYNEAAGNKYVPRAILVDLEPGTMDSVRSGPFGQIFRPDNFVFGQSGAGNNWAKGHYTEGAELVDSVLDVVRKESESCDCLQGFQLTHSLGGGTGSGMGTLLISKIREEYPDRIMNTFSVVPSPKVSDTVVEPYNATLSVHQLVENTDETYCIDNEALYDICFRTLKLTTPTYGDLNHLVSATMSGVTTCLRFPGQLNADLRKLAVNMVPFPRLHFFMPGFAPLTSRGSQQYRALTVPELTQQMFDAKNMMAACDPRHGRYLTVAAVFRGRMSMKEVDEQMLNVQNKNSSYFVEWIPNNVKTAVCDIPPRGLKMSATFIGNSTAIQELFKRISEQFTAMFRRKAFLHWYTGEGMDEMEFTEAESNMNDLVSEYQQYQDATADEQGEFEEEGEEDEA
Chain of tubulin heterodimers, purified from porcine brain (P02550 whole entry partner, canonical isoform): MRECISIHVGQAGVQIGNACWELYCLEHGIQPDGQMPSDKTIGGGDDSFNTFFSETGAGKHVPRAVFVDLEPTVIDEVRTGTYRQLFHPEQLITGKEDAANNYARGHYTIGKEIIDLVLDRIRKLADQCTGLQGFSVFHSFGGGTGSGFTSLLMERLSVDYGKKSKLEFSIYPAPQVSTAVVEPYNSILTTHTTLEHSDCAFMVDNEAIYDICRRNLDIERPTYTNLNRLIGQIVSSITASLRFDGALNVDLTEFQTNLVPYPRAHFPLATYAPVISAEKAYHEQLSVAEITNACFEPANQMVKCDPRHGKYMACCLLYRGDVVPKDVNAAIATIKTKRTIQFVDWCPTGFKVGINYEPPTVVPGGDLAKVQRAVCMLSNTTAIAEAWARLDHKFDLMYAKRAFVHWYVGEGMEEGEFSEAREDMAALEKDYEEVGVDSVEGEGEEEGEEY

SMILES | abnormal spindles [1] | SMC3 acetylation [2] | global histone H3 acetylation and tubulin acetylation [3] | cells in G2/M ([4]; 48 hours, subG1 excluded (DMSO 10%)) [%] | subG1 population ([4]; 72 hr post treatment (DMSO 14%)) [%] | GI50 [5] [µM] | cell killing of parental and HDAC8-null cells [6] | spindle collapse [7] | mitotic arrest (mitotic index) [8] | Vmax of tubulin polymerization ([9]; 10 μM compound) [mOD/min] | Vmax of tubulin polymerization ([9]; 50 μM compound) [mOD/min] | microtubule depolymerization upon cooling ([9]; 50 μM, cooling to ~15°C) | activity remaining, each HDAC isoform [10] | activity at 10 µM [11] [%] | mitotic duration / mitotic arrest [12] [h]
O=C(Cc1ccc(/C=C/C(=O)c2ncc[nH]2)cc1)Nc1ccc(F)cc1 [IPE-7, (E)-2-(4-(3-(1H-Imidazol-2-yl)-3-oxoprop-1-en-1-yl)phenyl)-N-(4-fluorophenyl)acetamide] | significantly more abnormal spindles | no effect on SMC3 acetylation | no increase in global histone acetylation or tubulin acetylation | 36 | 58 | 6.95 | both parental and HDAC8-null cells were killed | 97% | arrested cells in mitosis | 5.5 | 4.5 | Depolymerization was accelerated | 20–80% | 27.5 | 
COc1ccc(Cn2ccc3ccc(C(=O)NO)cc32)cc1 [PCI34051, reference compound] |  | an increase in SMC3 acetylation |  |  |  |  |  | did not produce the same aberrant spindle |  |  |  |  |  |  | 1.5

From article PMC8530978 (Bioorganic chemistry, 2021)
